Measured values published in ChEMBL document CHEMBL3784997 (J Med Chem, 2016).

Columns and labels:
Adenosine receptor A2b [1] = molecular target: T1, Adenosine receptor A2b (Homo sapiens, UniProt P29275); test: Displacement of [3H]OSIP339391 from human recombinant Adenosine A2B receptor expressed in HEK293 cells after 60 mins; format: cell-based
T1 sequence (P29275 whole entry): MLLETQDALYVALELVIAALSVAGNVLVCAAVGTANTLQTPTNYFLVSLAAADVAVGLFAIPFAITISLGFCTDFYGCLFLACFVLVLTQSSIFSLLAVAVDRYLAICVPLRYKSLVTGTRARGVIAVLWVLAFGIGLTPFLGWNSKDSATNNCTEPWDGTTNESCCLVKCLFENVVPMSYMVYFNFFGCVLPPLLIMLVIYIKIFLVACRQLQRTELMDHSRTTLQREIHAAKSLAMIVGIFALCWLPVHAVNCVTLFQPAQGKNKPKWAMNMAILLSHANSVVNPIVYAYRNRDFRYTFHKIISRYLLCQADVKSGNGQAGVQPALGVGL

[2] = molecular target: T2, Adenosine receptor A1 (Homo sapiens) (UniProt P30542); test: Displacement of [3H]DPCPX from human Adenosine A1 receptor expressed in CHO cells at 1 uM after 60 mins; format: cell-based
T2 sequence (whole entry): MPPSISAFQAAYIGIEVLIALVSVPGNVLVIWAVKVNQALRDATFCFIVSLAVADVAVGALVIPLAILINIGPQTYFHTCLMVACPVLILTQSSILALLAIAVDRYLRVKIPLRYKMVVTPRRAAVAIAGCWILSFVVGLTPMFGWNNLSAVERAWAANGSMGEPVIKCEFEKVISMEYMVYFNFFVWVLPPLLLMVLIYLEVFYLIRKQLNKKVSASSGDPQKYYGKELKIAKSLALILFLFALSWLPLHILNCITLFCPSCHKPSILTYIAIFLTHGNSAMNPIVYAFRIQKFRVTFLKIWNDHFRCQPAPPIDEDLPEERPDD
How it was run: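 Competition binding on membranes from CHO cells expressing human A1, labelled with 2 nM [3H]DPCPX. Non-specific binding was defined with 10 µM R-PIA, and incubation was at 25 °C for 60 min. The value is percent inhibition of specific binding at 1 µM test compound (n = 2, average).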

[3] = molecular target: Adenosine receptor A2a (Homo sapiens) (UniProt P29274); test: Displacement of [3H]ZM241385 from human Adenosine A2A receptor expressed in HeLa cells at 1 uM after 30 mins; format: cell-based
How it was run: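 Membranes from HeLa cells expressing human A2A were labelled with 3 nM [3H]ZM241385, with non-specific binding defined by 50 µM NECA, and incubated at 25 °C for 30 min. The value is percent displacement of specific binding at 1 µM test compound (n = 2).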

[4] = molecular target: T3, Adenosine receptor A2b (Homo sapiens) (UniProt P29275); test: Displacement of [3H]DPCPX from human Adenosine A2B receptor expressed in HEK293 cells at 1 uM after 30 mins; format: cell-based
T3 sequence (whole entry): T1 sequence (P29275 whole entry)
How it was run: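 Membranes from HEK-293 cells expressing human A2B were labelled with 35 nM [3H]DPCPX, with non-specific binding defined by 400 µM NECA, and incubated at 25 °C for 30 min.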

Adenosine receptor A3 = molecular target: T4, Adenosine receptor A3 (Homo sapiens, UniProt P0DMS8); test: Displacement of [3H]NECA from human Adenosine A3 receptor expressed in HeLa cells after 180 mins
T4 sequence (P0DMS8 whole entry): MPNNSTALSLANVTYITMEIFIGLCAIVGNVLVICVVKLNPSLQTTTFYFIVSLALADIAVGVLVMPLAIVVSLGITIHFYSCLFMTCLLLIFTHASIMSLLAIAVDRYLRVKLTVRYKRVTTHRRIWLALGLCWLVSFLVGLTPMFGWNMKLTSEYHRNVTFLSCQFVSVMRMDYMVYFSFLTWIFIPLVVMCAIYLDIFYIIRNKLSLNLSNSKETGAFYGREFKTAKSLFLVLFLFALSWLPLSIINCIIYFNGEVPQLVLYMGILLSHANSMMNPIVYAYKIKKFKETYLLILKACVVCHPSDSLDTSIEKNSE

Adenosine receptor A2b [5] = molecular target: T1, Adenosine receptor A2b; test: Displacement of [3H]DPCPX from human Adenosine A2B receptor expressed in HEK293 cells after 30 mins; format: cell-based
[6] = molecular target: T3, Adenosine receptor A2b (Homo sapiens); test: Antagonist activity at human Adenosine A2B receptor expressed in HEK293 cells assessed as inhibition of NECA-induced cAMP production preincubated for 15 mins followed by NECA addition measured after 15 mins by enzyme immunoassay; format: functional, cell-based
How it was run: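 HEK293 cells seeded at 10000 cells/well and grown at 37 °C, 5% CO2 in EMEM F-12 with 10% FCS and 1% L-glutamine. After washing, cells were preincubated 15 min at 37 °C with compound and 30 µM rolipram in EMEM-F12/25 mM HEPES pH 7.4. NECA was then added for 15 min at 37 °C. cAMP was read by enzyme immunoassay after kit lysis; n = 3, each in duplicate.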

[7] = molecular target: T5, Adenosine receptor A3 (Homo sapiens) (UniProt P0DMS8); test: Displacement of [3H]NECA from human Adenosine A3 receptor expressed in HeLa cells at 1 uM after 180 mins
T5 sequence (whole entry): T4 sequence (P0DMS8 whole entry)

Adenosine receptor A2a (Homo sapiens), sequence (P29274 whole entry): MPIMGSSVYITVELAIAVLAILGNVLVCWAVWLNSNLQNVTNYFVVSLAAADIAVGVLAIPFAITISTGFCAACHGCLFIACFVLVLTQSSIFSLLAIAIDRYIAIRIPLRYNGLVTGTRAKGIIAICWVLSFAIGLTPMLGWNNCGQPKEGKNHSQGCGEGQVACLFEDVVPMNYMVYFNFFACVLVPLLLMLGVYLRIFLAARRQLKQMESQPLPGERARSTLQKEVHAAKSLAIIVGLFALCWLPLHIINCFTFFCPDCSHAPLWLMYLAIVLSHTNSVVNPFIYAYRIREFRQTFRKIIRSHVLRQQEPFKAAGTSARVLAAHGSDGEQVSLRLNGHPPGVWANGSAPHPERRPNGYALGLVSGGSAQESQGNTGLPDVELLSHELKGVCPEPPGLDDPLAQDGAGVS

Ki (Adenosine receptor A2b [1]) | Activity [2] | Activity [3] | Activity [4] | Ki (Adenosine receptor A3) | Ki (Adenosine receptor A2b [5]) | Kb [6] | Activity [7] | Structure (SMILES)
0.0005 µM |  |  |  |  |  |  |  | CC(=O)NCCNc1nc(-c2ccccc2)nc2nc(C(=O)N3CCN(CCCc4ccccc4)CC3)[nH]c12
 | 2% | 2% | 8% | 4.61 µM |  |  |  | CCOC(=O)C1=C(C)Nc2nccn2C1c1cccs1 (racemic)
 | 2% | 5% |  |  | 0.0556 µM | 0.266 µM | 2% | CC1=C(C(=O)OC(C)C)C(c2ccco2)n2ncnc2N1 (racemic)
 | 20% | 25% |  |  |  | 0.027 µM | 2% | CC1=C(C(=O)OC(C)C)C(c2ccco2)n2c(nc3ccccc32)N1 (racemic)
